Source: ChEMBL document CHEMBL1155209, “Synthesis and in vitro study of 14-aryl-14H-dibenzo[a.j]xanthenes as cytotoxic agents” (Bioorg Med Chem Lett, 2009)

Experiments:
Format in all cases: functional, cell-based
[1] = Cytotoxicity against human 502713 cells […] by SRB assay
SK-N-SH = assay: Cytotoxicity against human SK-N-SH cells […] by SRB assay
SW-620 = assay: Cytotoxicity against human SW620 cells […] by SRB assay
PC-3 = assay: Cytotoxicity against human PC3 cells […] by SRB assay; conditions: PC-3, 48 h, in the assay text read “48 hrs” for “72 hrs”
How it was run: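 Human cancer lines from NCI grown in RPMI-1640 (2 mM glutamine, pH 7.4, 10% fetal calf serum, streptomycin/penicillin) at 37 °C, 5% CO2. Cells trypsinized at subconfluence, >98% viable by trypan blue, seeded and grown 24 h, then given test material for 48 h. TCA fixation at 4 °C 1 h, SRB staining, dye dissolved in Tris-HCl pH 10.4, OD 540 nm. Growth inhibition relative to untreated control after blank subtraction.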

COLO 205 = assay: Cytotoxicity against human COLO205 cells […] by SRB assay
A549 = assay: Cytotoxicity against human A549 cells […] by SRB assay

SMILES	IC50 [1] [µM]	IC50 (SK-N-SH) [µM]	IC50 (SW-620) [µM]	IC50 (PC-3) [µM]	IC50 (COLO 205) [µM]	IC50 (A549) [µM]
OCC(O)COc1ccc(C2c3c(ccc4ccccc34)Oc3ccc4ccccc4c32)cc1 (stereo unspecified)	41.3	44	49.1	63.9	37.9	128
COc1cc(C2c3c(ccc4ccccc34)Oc3ccc4ccccc4c32)ccc1O	45.4	44.3	54.4	61.1	41.9	74.3
O=[N+]([O-])c1ccccc1C1c2c(ccc3ccccc23)Oc2ccc3ccccc3c21	50	55	63.2	82		
